# According to ChEMBL document CHEMBL1275595, “Antimicrobial activity of a halocidin-derived peptide resistant to attacks by proteases” (2010):
# Activity calls are given as the source filed them. The calls are words filed in the database; no cut-off is given here. Numbered stars: 1 amine (or outer) side, 2 acyl side, 3 side chain; on linkers, the order of the positions; unused ones are H or OH. Bridge positions count the residues as written; N and C are the ends. Square brackets hold non-standard residues; d marks the D form. Peptide text beside a SMILES is read from it. I, II: the chains in the order shown. Gly(αS-SH) = O=C([C@@H](N[*:1])S[*:3])[*:2]; Nva(4-oxo) = CC(=O)C[C@H](N)C(=O)O
# Columns and labels:
# Format in all cases: functional, organism-based
# [1] = tested on: Staphylococcus aureus; assay: Antimicrobial activity against methicillin-resistant Staphylococcus aureus CCARM 3696 by radial diffusion assay incubated with chymotrypsin
# [2] = tested on: Staphylococcus aureus; assay: Antimicrobial activity against methicillin-resistant Staphylococcus aureus CCARM 3696 by radial diffusion assay
# How it was run: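 Radial diffusion. Washed mid-log MRSA (4 × 10^6 CFU) was mixed into 10 ml underlay of 1% agarose and 0.03% TSB in 9 mM NaP/1 mM sodium citrate, pH 7.4. Wells 3 mm wide received 5 μl of peptide at 200 μg/ml in 0.01% acetic acid. After 3 h at 37°C, a 1% agarose/6% TSB overlay was added and plates were incubated overnight. Clear zone diameter was read in units, 0.1 mm = 1 unit.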
# [3] = tested on: Staphylococcus aureus; assay: Antimicrobial activity against methicillin-resistant Staphylococcus aureus CCARM 3696 by radial diffusion assay incubated with trypsin
SMILES,Activity [1],Activity [2],Activity [3]
CC(C)C[C@H](NC(=O)[C@H](CC(C)C)NC(=O)[C@H](C)NC(=O)[C@H](CC(N)=O)NC(=O)[C@H](CC(C)C)NC(=O)[C@H](Cc1c[nH]c2ccccc12)NC(=O)[C@@H](N)CCCCN)C(=O)O (H-KWLNALL-OH),inactive,–,–
CC(C)C[C@H](NC(=O)CNC(=O)[C@H](Cc1cnc[nH]1)NC(=O)[C@@H](N)Cc1cnc[nH]1)C(=O)N[C@@H](CC(N)=O)C(=O)N[C@@H](CSSC[C@H](NC(=O)[C@H](CC(N)=O)NC(=O)[C@H](CC(C)C)NC(=O)CNC(=O)[C@H](Cc1cnc[nH]1)NC(=O)[C@@H](N)Cc1cnc[nH]1)C(=O)N[C@@H](C)C(=O)N[C@@H](CCCCN)C(=O)NCC(=O)N[C@H](C(=O)N[C@@H](CC(C)C)C(=O)N[C@@H](C)C(N)=O)C(C)C)C(=O)N[C@@H](C)C(=O)N[C@@H](CCCCN)C(=O)NCC(=O)N[C@H](C(=O)N[C@@H](CC(C)C)C(=O)N[C@@H](C)C(N)=O)C(C)C (I: H-HHGLNCAKGVLA-NH2 / II: H-HHGLNCAKGVLA-NH2; disulfide I:6-II:6),Active,–,–
CC(C)C[C@H](NC(=O)CNC(=O)[C@H](Cc1cnc[nH]1)NC(=O)[C@H](Cc1cnc[nH]1)NC(=O)[C@H](CC(C)C)NC(=O)[C@H](CC(C)C)NC(=O)[C@H](C)NC(=O)[C@H](CCCCN)NC(=O)[C@@H](N)CCCCN)C(=O)N[C@@H](CC(N)=O)C(=O)N[C@@H](CSSC[C@H](NC(=O)[C@H](CC(N)=O)NC(=O)[C@H](CC(C)C)NC(=O)CNC(=O)[C@H](Cc1cnc[nH]1)NC(=O)[C@@H](N)Cc1cnc[nH]1)C(=O)N[C@@H](C)C(=O)N[C@@H](CCCCN)C(=O)NCC(=O)N[C@H](C(=O)N[C@@H](CC(C)C)C(=O)N[C@@H](C)C(N)=O)C(C)C)C(=O)N[C@@H](C)C(=O)N[C@@H](CCCCN)C(=O)NCC(=O)N[C@H](C(=O)N[C@@H](CC(C)C)C(=O)N[C@@H](C)C(N)=O)C(C)C (I: H-KKALLHHGLNCAKGVLA-NH2 / II: H-HHGLNCAKGVLA-NH2; disulfide I:11-II:6),–,inactive,–
CC(C)C[C@H](NC(=O)CNC(=O)[C@H](Cc1cnc[nH]1)NC(=O)[C@H](Cc1cnc[nH]1)NC(=O)[C@H](CC(C)C)NC(=O)[C@H](CC(C)C)NC(=O)[C@H](C)NC(=O)[C@H](CCCCN)NC(=O)[C@H](CCCCN)NC(=O)[C@H](Cc1c[nH]c2ccccc12)NC(=O)[C@@H](N)CCCCN)C(=O)N[C@@H](CC(N)=O)C(=O)N[C@@H](CSSC[C@H](NC(=O)[C@H](CC(N)=O)NC(=O)[C@H](CC(C)C)NC(=O)CNC(=O)[C@H](Cc1cnc[nH]1)NC(=O)[C@@H](N)Cc1cnc[nH]1)C(=O)N[C@@H](C)C(=O)N[C@@H](CCCCN)C(=O)NCC(=O)N[C@H](C(=O)N[C@@H](CC(C)C)C(=O)N[C@@H](C)C(N)=O)C(C)C)C(=O)N[C@@H](C)C(=O)N[C@@H](CCCCN)C(=O)NCC(=O)N[C@H](C(=O)N[C@@H](CC(C)C)C(=O)N[C@@H](C)C(N)=O)C(C)C (I: H-KWKKALLHHGLNCAKGVLA-NH2 / II: H-HHGLNCAKGVLA-NH2; disulfide I:13-II:6),–,Active,–
CC(C)C[C@H](NC(=O)CNC(=O)[C@H](Cc1cnc[nH]1)NC(=O)[C@H](Cc1cnc[nH]1)NC(=O)[C@H](CC(C)C)NC(=O)[C@H](CC(C)C)NC(=O)[C@H](C)NC(=O)[C@H](CCCCN)NC(=O)[C@H](CCCCN)NC(=O)[C@H](Cc1c[nH]c2ccccc12)NC(=O)[C@@H](N)CCCCN)C(=O)N[C@@H](CC(N)=O)C(=O)N[C@@H](CSSC[C@H](NC(=O)[C@H](CC(N)=O)NC(=O)[C@H](CC(C)C)NC(=O)CNC(=O)[C@H](Cc1cnc[nH]1)NC(=O)[C@H](Cc1cnc[nH]1)NC(=O)[C@H](CC(C)C)NC(=O)[C@H](CC(C)C)NC(=O)[C@H](C)NC(=O)[C@H](CCCCN)NC(=O)[C@@H](N)CCCCN)C(=O)N[C@@H](C)C(=O)N[C@@H](CCCCN)C(=O)NCC(=O)N[C@H](C(=O)N[C@@H](CC(C)C)C(=O)N[C@@H](C)C(N)=O)C(C)C)C(=O)N[C@@H](C)C(=O)N[C@@H](CCCCN)C(=O)NCC(=O)N[C@H](C(=O)N[C@@H](CC(C)C)C(=O)N[C@@H](C)C(N)=O)C(C)C (I: H-KWKKALLHHGLNCAKGVLA-NH2 / II: H-KKALLHHGLNCAKGVLA-NH2; disulfide I:13-II:11),–,Active,–
CC(C)C[C@H](NC(=O)CNC(=O)[C@H](Cc1cnc[nH]1)NC(=O)[C@H](Cc1cnc[nH]1)NC(=O)[C@H](CC(C)C)NC(=O)[C@H](CC(C)C)NC(=O)[C@H](C)NC(=O)[C@H](CCCCN)NC(=O)[C@H](CCCCN)NC(=O)[C@H](Cc1c[nH]c2ccccc12)NC(=O)[C@@H](N)CCCCN)C(=O)N[C@@H](CC(N)=O)C(=O)N[C@@H](CSSC[C@H](NC(=O)[C@H](CC(N)=O)NC(=O)[C@H](CC(C)C)NC(=O)CNC(=O)[C@H](Cc1cnc[nH]1)NC(=O)[C@H](Cc1cnc[nH]1)NC(=O)[C@@H](N)CC(C)C)C(=O)N[C@@H](C)C(=O)N[C@@H](CCCCN)C(=O)NCC(=O)N[C@H](C(=O)N[C@@H](CC(C)C)C(=O)N[C@@H](C)C(N)=O)C(C)C)C(=O)N[C@@H](C)C(=O)N[C@@H](CCCCN)C(=O)NCC(=O)N[C@H](C(=O)N[C@@H](CC(C)C)C(=O)N[C@@H](C)C(N)=O)C(C)C (I: H-KWKKALLHHGLNCAKGVLA-NH2 / II: H-LHHGLNCAKGVLA-NH2; disulfide I:13-II:7),–,Active,–
CC(C)C[C@H](NC(=O)CNC(=O)[C@H](Cc1cnc[nH]1)NC(=O)[C@H](Cc1cnc[nH]1)NC(=O)[C@H](CC(C)C)NC(=O)[C@H](CC(C)C)NC(=O)[C@H](C)NC(=O)[C@H](CC(N)=O)NC(=O)[C@H](CC(C)C)NC(=O)[C@H](Cc1c[nH]c2ccccc12)NC(=O)[C@@H](N)CCCCN)C(=O)N[C@@H](CC(N)=O)C(=O)N[C@@H](CSS[C@H](NC(=O)[C@H](CC(N)=O)NC(=O)[C@H](CC(C)C)NC(=O)CNC(=O)[C@H](Cc1cnc[nH]1)NC(=O)[C@H](Cc1cnc[nH]1)NC(=O)[C@H](CC(C)C)NC(=O)[C@H](CC(C)C)NC(=O)[C@H](C)NC(=O)[C@H](CC(N)=O)NC(=O)[C@H](CC(C)C)NC(=O)[C@@H](N)Cc1c[nH]c2ccccc12)C(=O)N[C@@H](C)C(=O)N[C@@H](CCCCN)C(=O)O)C(=O)N[C@@H](C)C(=O)N[C@@H](CCCCN)C(=O)O (I: H-KWLNALLHHGLNCAK-OH / II: H-WLNALLHHGLN[Gly(αS-SH)]AK-OH; disulfide I:13-II:12),–,–,Active
CC(C)C[C@H](NC(=O)CNC(=O)[C@H](Cc1cnc[nH]1)NC(=O)[C@H](Cc1cnc[nH]1)NC(=O)[C@H](CC(C)C)NC(=O)[C@H](CC(C)C)NC(=O)[C@H](C)NC(=O)[C@H](CC(N)=O)NC(=O)[C@H](CC(C)C)NC(=O)[C@H](Cc1c[nH]c2ccccc12)NC(=O)[C@@H](N)CCCCN)C(=O)N[C@@H](CC(N)=O)C(=O)N[C@@H](CSSC[C@H](NC(=O)[C@H](CC(N)=O)NC(=O)[C@H](CC(C)C)NC(=O)CNC(=O)[C@H](Cc1cnc[nH]1)NC(=O)[C@@H](N)Cc1cnc[nH]1)C(=O)N[C@@H](C)C(=O)N[C@@H](CCCCN)C(=O)NCC(=O)N[C@H](C(=O)N[C@@H](CC(C)C)C(=O)N[C@@H](C)C(N)=O)C(C)C)C(=O)N[C@@H](C)C(=O)N[C@@H](CCCCN)C(=O)NCC(=O)N[C@H](C(=O)N[C@@H](CC(C)C)C(=O)N[C@@H](C)C(N)=O)C(C)C (I: H-KWLNALLHHGLNCAKGVLA-NH2 / II: H-HHGLNCAKGVLA-NH2; disulfide I:13-II:6),Active,–,–
CC(C)C[C@H](NC(=O)CNC(=O)[C@H](Cc1cnc[nH]1)NC(=O)[C@H](Cc1cnc[nH]1)NC(=O)[C@H](CC(C)C)NC(=O)[C@H](CC(C)C)NC(=O)[C@H](C)NC(=O)[C@H](CC(N)=O)NC(=O)[C@H](CC(C)C)NC(=O)[C@H](Cc1c[nH]c2ccccc12)NC(=O)[C@@H](N)CCCCN)C(=O)N[C@@H](CC(N)=O)C(=O)N[C@@H](CSSC[C@H](NC(=O)[C@H](CC(N)=O)NC(=O)[C@H](CC(C)C)NC(=O)CNC(=O)[C@H](Cc1cnc[nH]1)NC(=O)[C@H](Cc1cnc[nH]1)NC(=O)[C@H](CC(C)C)NC(=O)[C@H](CC(C)C)NC(=O)[C@H](C)NC(=O)[C@H](CC(N)=O)NC(=O)[C@H](CC(C)C)NC(=O)[C@H](Cc1c[nH]c2ccccc12)NC(=O)[C@@H](N)CCCCN)C(=O)N[C@@H](C)C(=O)N[C@@H](CCCCN)C(=O)NCC(=O)N[C@H](C(=O)N[C@@H](CC(C)C)C(=O)N[C@@H](C)C(N)=O)C(C)C)C(=O)N[C@@H](C)C(=O)N[C@@H](CCCCN)C(=O)O (I: H-KWLNALLHHGLNCAKGVLA-NH2 / II: H-KWLNALLHHGLNCAK-OH; disulfide I:13-II:13),–,–,Active
CC(=O)C[C@H](NC(=O)[C@H](CC(C)C)NC(=O)CNC(=O)[C@H](Cc1cnc[nH]1)NC(=O)[C@H](Cc1cnc[nH]1)NC(=O)[C@H](CC(C)C)NC(=O)[C@H](CC(C)C)NC(=O)[C@H](C)NC(=O)[C@H](CC(N)=O)NC(=O)[C@H](CC(C)C)NC(=O)[C@@H](N)Cc1c[nH]c2ccccc12)C(=O)N[C@@H](CSSC[C@H](NC(=O)[C@H](CC(N)=O)NC(=O)[C@H](CC(C)C)NC(=O)CNC(=O)[C@H](Cc1cnc[nH]1)NC(=O)[C@H](Cc1cnc[nH]1)NC(=O)[C@H](CC(C)C)NC(=O)[C@H](CC(C)C)NC(=O)[C@H](C)NC(=O)[C@H](CC(N)=O)NC(=O)[C@H](CC(C)C)NC(=O)[C@@H](N)Cc1c[nH]c2ccccc12)C(=O)N[C@@H](C)C(=O)N[C@@H](CCCCN)C(=O)O)C(=O)N[C@@H](C)C(=O)N[C@@H](CCCCN)C(=O)O (I: H-WLNALLHHGL[Nva(4-oxo)]CAK-OH / II: H-WLNALLHHGLNCAK-OH; disulfide I:12-II:12),–,–,inactive
